Data from ChEMBL document CHEMBL4118273, “Design, Synthesis, and Biological Evaluation of Pyrimido[4,5- d]pyrimidine-2,4(1 H,3 H)-diones as Potent and Selective Epidermal Growth Factor Receptor (EGFR) Inhibitors against L858R/T790M Resistance Mutation” (J Med Chem, 2018).

Tests used:
[1] = Efflux ratio of apparent permeability from apical to basolateral side in MDCK2 cells at 2 uM after 2.5 hrs by LC-MS/MS method; assay type: ADME, cell-based, Canis lupus familiaris, MDCK-II; details: dog, MDCK
[2] = AUC (0 to infinity) in ICR mouse at 10 mg/kg, po by LC-MS/MS analysis; assay type: ADME, organism-based; design: dose 10 mg/kg, route oral, time infinity; details: in vivo
[3] = molecular target: T1, Epidermal growth factor receptor (Homo sapiens, UniProt P00533); assay: Inhibition of recombinant human GST-tagged EGFR (668 to 1210 residues) expressed in baculovirus expression system using Poly(Glu,Tyr)4:1 as substrate after 1 hr by ELISA
NCI-H1975 [4] = assay: Antiproliferative activity against human NCI-H1975 cells harboring EGFR L858R/T790M double mutant after 72 hrs by SRB assay; assay type: functional, cell-based; details: NCI-H1975, 72 h
Summary of the method: (§1)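 Cell growth inhibition measured by sulforhodamine B colorimetric assay in H1975 (EGFR L858R/T790M) and A431 (overexpressed wild-type EGFR) cells; IC50 values are means ± SD of at least three independent determinations. Selectivity is taken as the A431:H1975 IC50 ratio.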

[5] = AUC (0 to infinity) in ICR mouse at 1 mg/kg, iv by LC-MS/MS analysis; assay type: ADME, organism-based; design: dose 1 mg/kg, route intravenous, time infinity; details: in vivo
Mus musculus [6] = assay: Toxicity in Balb/c mouse xenografted with human A431 cells assessed as body weight loss at 50 mg/kg/day, po once daily for 14 days measured every 2 to 3 days during compound dosing; assay type: organism-based; details: in vivo
Summary of the method: (§2)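 A431 or H1975 cells were grown in RPMI-1640 with 10% FBS, and about 2 × 10^6 cells were implanted subcutaneously in the right flank of 4–6-week-old BALB/c mice. At 200–400 mm³, mice were randomized to vehicle or treated groups (n = 6). Dosing was oral, once daily, for 14 days. Body weights were recorded every 2–3 days.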

[7] = AUC (0 to t) in ICR mouse at 1 mg/kg, iv by LC-MS/MS analysis; assay type: ADME, organism-based; details: in vivo
[8] = Cmax in ICR mouse at 10 mg/kg, po by LC-MS/MS analysis; assay type: ADME, organism-based; design: dose 10 mg/kg, route oral; details: in vivo
[9] = Clearance in ICR mouse at 1 mg/kg, iv by LC-MS/MS analysis; assay type: ADME, organism-based; details: in vivo
[10] = Half life in mouse liver microsomes at 0.1 uM after 60 mins in presence of NADPH by LC-MS/MS analysis; assay type: ADME, microsome
Summary of the method: (§3)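 Human or mouse liver microsomes (0.33 mg/mL protein) in 0.1 M Tris/HCl pH 7.4 with 5 mM MgCl2, 1 mM NADPH, 0.01% DMSO and 0.005% BSA; test compound at 0.1 µM final, 37 °C for 60 min. Aliquots at 0, 7, 17, 30 and 60 min quenched by methanol precipitation, centrifuged and analysed by LC-MS/MS.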

[11] = AUC (0 to t) in ICR mouse at 10 mg/kg, po by LC-MS/MS analysis; assay type: ADME, organism-based; details: in vivo
A-431 [12] = assay: Cytotoxicity against human A431 cells harboring wild type EGFR assessed as reduction in cell viability after 72 hrs by SRB assay; assay type: cell-based; details: A-431, 72 h; summary of the method: as §1
Homo sapiens = species on record: Homo sapiens; assay: Selectivity ratio of IC50 for recombinant human GST-tagged EGFR (668 to 1210 residues) expressed in baculovirus expression system to IC50 for recombinant human GST-tagged EGFR L858R/T790M double mutant expressed in baculovirus expression system
Summary of the method: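 ELISA-based EGFR tyrosine kinase assay run on wild-type and L858R/T790M enzymes. IC50 values come from at least three independent determinations, reported as means ± SD. Selectivity is the wild-type IC50 divided by the L858R/T790M IC50.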

[13] = Oral bioavailability in ICR mouse at 10 mg/kg by LC-MS/MS analysis; assay type: ADME, organism-based; details: in vivo
Cytochrome P450 2C9 = Cytochrome P450 2C9 (Homo sapiens, UniProt P11712); assay: Inhibition of human CYP2C9 (unknown origin); assay type: ADME
A-431 [14] = assay: Growth inhibition of human A431 cells xenografted in Balb/c mouse at 50 mg/kg/day, po for 14 days measured every 2 to 3 days during compound dosing relative to control; assay type: organism-based; details: A-431, po, read-out: GI
Summary of the method: (§4)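 BALB/c mice, 4–6 weeks old, implanted subcutaneously in the right flank with about 2 × 10^6 H1975 or A431 cells grown in RPMI-1640 with 10% FBS. At 200–400 mm3 tumors, mice were randomized (six/group) and dosed orally once daily with vehicle or inhibitor for 14 days. Caliper volumes, V = L×W²/2, were taken every 2–3 days; means ± SEM, Student's t test vs vehicle.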

[15] = molecular target: Epidermal growth factor receptor (Homo sapiens, UniProt P00533, L858R/T790M); assay: Inhibition of recombinant human GST-tagged EGFR L858R/T790M double mutant expressed in baculovirus expression system using Poly(Glu,Tyr)4:1 as substrate after 1 hr by ELISA
[16] = Half life in ICR mouse at 1 mg/kg, iv by LC-MS/MS analysis; assay type: ADME, organism-based; details: in vivo
[17] = Tmax in ICR mouse at 10 mg/kg, po by LC-MS/MS analysis; assay type: ADME, organism-based; details: in vivo
Mus musculus [18] = assay: Toxicity in Balb/c mouse xenografted with human A431 cells assessed as mortality at 50 mg/kg/day, po once daily for 14 days measured every 2 to 3 days during compound dosing; assay type: organism-based; details: in vivo
[19] = Tmax in ICR mouse at 1 mg/kg, iv by LC-MS/MS analysis; assay type: ADME, organism-based; details: in vivo
Mus musculus [20] = assay: Toxicity in Balb/c mouse xenografted with human NCI-H1975 cells assessed as body weight loss at 50 mg/kg/day, po once daily for 14 days measured every 2 to 3 days during compound dosing; assay type: organism-based; details: in vivo; summary of the method: as §2
[21] = Half life in human liver microsomes at 0.1 uM after 60 mins in presence of NADPH by LC-MS/MS analysis; assay type: ADME, microsome; summary of the method: as §3
[22] = Cmax in ICR mouse at 1 mg/kg, iv by LC-MS/MS analysis; assay type: ADME, organism-based; design: dose 1 mg/kg, route intravenous; details: in vivo
[23] = Apparent volume of distribution in ICR mouse at 1 mg/kg, iv by LC-MS/MS analysis; assay type: ADME, organism-based; details: in vivo, read-out: Vz
NCI-H1975 [24] = assay: Antitumor activity against human NCI-H1975 cells xenografted in Balb/c mouse assessed as tumor growth inhibition at 50 mg/kg/day, po once daily for 14 days measured every 2 to 3 days during compound dosing relative to control; assay type: functional; details: read-out: TGI; summary of the method: as §4
[25] = molecular target: T1, Epidermal growth factor receptor; assay: Inhibition of wild type EGFR in EGF-stimulated human A431 cells assessed as reduction in Akt phosphorylation at Ser-473 residue up to 1000 nM by Western blot method
Summary of the method: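 A431 cells lysed in Tris-HCl pH 6.8 buffer with DTT, SDS and glycerol; equal protein amounts resolved on 8% SDS-PAGE, transferred to nitrocellulose and probed for p-EGFR (Y1068), total EGFR, p-AKT (Ser473), total AKT and GAPDH.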

Mus musculus [26] = assay: Toxicity in Balb/c mouse xenografted with human NCI-H1975 cells assessed as mortality at 50 mg/kg/day, po once daily for 14 days measured every 2 to 3 days during compound dosing; assay type: organism-based; details: in vivo
Cytochrome P450 2C19 = Cytochrome P450 2C19 (Homo sapiens, UniProt P33261); assay: Inhibition of human CYP2C19 (unknown origin); assay type: ADME
Cytochrome P450 2C19, sequence (P33261 whole entry): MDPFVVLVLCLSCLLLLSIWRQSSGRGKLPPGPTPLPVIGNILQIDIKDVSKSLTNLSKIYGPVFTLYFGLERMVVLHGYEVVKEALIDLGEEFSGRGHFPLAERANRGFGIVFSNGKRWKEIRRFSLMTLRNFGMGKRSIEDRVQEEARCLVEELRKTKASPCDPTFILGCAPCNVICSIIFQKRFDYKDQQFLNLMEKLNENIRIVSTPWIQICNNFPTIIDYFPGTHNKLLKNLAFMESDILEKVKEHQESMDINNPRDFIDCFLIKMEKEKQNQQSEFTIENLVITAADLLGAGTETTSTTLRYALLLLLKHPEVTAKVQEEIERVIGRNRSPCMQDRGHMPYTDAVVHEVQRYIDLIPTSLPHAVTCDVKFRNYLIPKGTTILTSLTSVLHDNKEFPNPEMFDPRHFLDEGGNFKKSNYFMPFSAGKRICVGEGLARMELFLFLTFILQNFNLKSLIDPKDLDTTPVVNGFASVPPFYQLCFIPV

T1 sequence (P00533 whole entry, the tested form may be a part): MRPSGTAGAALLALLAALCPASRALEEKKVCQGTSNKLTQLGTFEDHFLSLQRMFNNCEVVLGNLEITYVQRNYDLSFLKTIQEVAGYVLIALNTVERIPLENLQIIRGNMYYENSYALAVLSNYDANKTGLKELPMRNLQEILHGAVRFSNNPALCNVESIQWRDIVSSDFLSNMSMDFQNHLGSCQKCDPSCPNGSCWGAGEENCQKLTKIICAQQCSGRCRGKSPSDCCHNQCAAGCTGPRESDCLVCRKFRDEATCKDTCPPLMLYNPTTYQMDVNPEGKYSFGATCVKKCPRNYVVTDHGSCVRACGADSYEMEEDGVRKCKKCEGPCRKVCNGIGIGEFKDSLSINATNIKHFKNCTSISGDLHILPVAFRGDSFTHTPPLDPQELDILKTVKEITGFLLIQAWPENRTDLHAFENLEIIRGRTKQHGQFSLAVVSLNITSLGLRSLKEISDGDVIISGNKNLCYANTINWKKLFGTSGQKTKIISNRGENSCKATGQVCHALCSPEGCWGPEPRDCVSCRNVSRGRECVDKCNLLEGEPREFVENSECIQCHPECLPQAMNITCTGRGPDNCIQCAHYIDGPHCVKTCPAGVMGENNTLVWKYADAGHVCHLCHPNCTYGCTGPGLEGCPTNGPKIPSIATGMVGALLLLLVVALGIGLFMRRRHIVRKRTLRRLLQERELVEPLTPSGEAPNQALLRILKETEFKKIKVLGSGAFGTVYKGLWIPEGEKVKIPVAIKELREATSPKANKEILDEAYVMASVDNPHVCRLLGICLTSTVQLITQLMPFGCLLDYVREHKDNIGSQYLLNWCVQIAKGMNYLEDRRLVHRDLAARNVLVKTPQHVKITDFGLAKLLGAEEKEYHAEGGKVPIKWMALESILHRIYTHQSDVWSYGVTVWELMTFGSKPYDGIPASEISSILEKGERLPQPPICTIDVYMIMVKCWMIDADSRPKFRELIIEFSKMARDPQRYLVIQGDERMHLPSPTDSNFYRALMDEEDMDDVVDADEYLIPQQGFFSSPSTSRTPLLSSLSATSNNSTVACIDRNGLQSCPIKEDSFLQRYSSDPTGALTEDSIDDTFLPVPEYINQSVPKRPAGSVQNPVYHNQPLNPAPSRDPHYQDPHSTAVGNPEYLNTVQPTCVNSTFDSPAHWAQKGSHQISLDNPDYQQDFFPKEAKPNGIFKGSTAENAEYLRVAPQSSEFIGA
Cytochrome P450 2C9, sequence (P11712 whole entry): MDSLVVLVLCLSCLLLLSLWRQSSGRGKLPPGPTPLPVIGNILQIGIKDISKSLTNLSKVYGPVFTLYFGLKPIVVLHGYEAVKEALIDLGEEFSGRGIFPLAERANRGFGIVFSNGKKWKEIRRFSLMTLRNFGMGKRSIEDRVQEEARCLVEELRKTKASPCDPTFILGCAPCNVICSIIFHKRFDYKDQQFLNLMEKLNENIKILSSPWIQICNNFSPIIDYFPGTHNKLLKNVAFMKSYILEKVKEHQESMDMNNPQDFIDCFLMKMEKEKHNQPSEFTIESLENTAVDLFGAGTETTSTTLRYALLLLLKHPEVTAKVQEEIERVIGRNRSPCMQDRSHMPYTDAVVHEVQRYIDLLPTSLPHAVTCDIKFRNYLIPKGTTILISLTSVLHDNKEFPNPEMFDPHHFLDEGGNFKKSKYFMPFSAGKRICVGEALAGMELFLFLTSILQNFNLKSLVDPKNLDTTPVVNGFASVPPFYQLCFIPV
Epidermal growth factor receptor (Homo sapiens, UniProt P00533, L858R/T790M), sequence (P00533 25-1210 T790M/L858R limits assumed): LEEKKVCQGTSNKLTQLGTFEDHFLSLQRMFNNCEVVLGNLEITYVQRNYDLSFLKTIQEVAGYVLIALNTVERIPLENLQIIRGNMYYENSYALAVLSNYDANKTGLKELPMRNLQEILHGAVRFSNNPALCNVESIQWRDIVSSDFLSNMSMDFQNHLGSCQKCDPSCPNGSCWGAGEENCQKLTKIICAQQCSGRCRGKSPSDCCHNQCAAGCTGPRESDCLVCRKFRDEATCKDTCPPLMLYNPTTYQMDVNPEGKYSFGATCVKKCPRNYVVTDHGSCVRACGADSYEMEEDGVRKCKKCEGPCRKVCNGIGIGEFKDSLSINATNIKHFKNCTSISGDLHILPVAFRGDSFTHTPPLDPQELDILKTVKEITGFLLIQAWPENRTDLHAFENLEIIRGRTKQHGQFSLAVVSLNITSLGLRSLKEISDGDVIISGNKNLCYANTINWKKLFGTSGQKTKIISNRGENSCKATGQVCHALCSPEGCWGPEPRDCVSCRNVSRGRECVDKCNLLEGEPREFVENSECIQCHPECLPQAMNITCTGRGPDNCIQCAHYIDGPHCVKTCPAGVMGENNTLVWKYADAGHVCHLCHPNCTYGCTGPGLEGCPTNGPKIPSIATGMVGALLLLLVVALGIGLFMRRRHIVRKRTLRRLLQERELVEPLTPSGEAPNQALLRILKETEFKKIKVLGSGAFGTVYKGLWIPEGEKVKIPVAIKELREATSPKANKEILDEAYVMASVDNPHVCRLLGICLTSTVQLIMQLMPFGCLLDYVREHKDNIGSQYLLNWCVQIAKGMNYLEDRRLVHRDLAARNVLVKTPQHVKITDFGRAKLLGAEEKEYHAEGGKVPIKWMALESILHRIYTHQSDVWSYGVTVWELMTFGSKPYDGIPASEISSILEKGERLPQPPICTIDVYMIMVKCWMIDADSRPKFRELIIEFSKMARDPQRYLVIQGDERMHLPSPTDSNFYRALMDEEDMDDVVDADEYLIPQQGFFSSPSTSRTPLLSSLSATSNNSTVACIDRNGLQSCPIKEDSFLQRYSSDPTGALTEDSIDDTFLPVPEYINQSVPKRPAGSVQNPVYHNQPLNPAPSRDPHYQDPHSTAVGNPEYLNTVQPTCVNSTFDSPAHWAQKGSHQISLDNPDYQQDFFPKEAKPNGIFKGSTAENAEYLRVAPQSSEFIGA

SMILES: C=CC(=O)Nc1cccc(-n2c(=O)n(C(C)C)c(=O)c3cnc(Nc4ccc(N5CCN(C)CC5)cc4OC)nc32)c1
- efflux ratio at 2.5 h, 2 µM [1]: 9.1
- AUC(0-inf) [2]: 658 ng·h/mL
- IC50 [3]: 79 nM
- IC50 (NCI-H1975 [4]): 44 nM
- AUC(0-inf) [5]: 186 ng·h/mL
- Activity (Mus musculus [6]): Non-Toxic
- AUC(0-t) [7]: 181 ng·h/mL
- Cmax [8]: 271 ng/mL
- clearance [9]: 89.5 mL/min/kg
- half-life at 0.1 µM [10]: 46.1 min
- AUC(0-t) [11]: 650 ng·h/mL
- IC50 (A-431 [12]): 1560 nM
- Ratio IC50 (Homo sapiens): 263
- bioavailability [13]: 35%
- IC50 (Cytochrome P450 2C9): > 50000 nM
- inhibition at 50 mg/kg (A-431 [14]): 37%
- IC50 [15]: 0.3 nM
- half-life [16]: 54 min
- Tmax [17]: 120 min
- Activity (Mus musculus [18]): Non-Toxic
- Tmax [19]: 6 min
- Activity (Mus musculus [20]): Non-Toxic
- half-life at 0.1 µM [21]: 85.4 min
- Cmax [22]: 311 ng/mL
- Vd [23]: 4.53 L/kg
- inhibition in vivo at 50 mg/kg/day (NCI-H1975 [24]): 73%
- inhibition (INH) [25]: Not Active
- Activity (Mus musculus [26]): Non-Toxic
- IC50 (Cytochrome P450 2C19): > 50000 nM
